Compound activity deposited in PubChem BioAssay by several laboratories.
HCV NS3 hel inh: inhibitors of Hepatitis C virus NS3 helicase | NS3 helicase DNA unwinding, Cy5 molecular beacon fluorescence | inhibition, % at 10.9 µM | 0.56% of 290,000 active;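 active = inhibition above the mean of all tested compounds plus 3 SD, set per campaign, cut at about 35% in these data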
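Control set: DMSO versus 110 µM thioflavine S; Material: NS3 helicase fragment of HCV; Measured by: Cy5 fluorescence at 0 and 60 min, beacon hairpin quenching; Read-out basis: percent inhibition from t60/t0 fluorescence ratio; Times: reaction time 60 min, 25 °C; Repeats: single replicate; Compound dosing: single dose, 10.9 µM nominal final, DMSO 0.8% final.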
EBNA-1 inh: blocks EBNA-1 binding to DNA | EBNA-1 DNA binding, fluorescence polarization | inhibition, % at 14.8 µM | 0.34% of 300,000 active | AID 1950; in the data active = inhibition above about 28%
M18AAP inhibitor: PfM18AAP enzyme inhibition; recombinant PfM18AAP, H-Glu-NHMec fluorogenic cleavage; inhibition, % at 7.35 µM; 1.2% of 290,000 active;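 active = inhibition above the campaign mean inhibition over all tested compounds plus 3 SD, cut at about 28% in these data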
ALR inh: inhibitors of human sulfhydryl oxidase ALR | purified ALR, DTT oxidation, H2O2 HRP-luminol luminescence | inhibition, % (test concentration not listed) | 3.8% of 290,000 active | AID 485317;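 active = mean replicate inhibition above about 79%, with every replicate also reaching it, limit read from the data; inconclusive = only one of the two criteria met; inactive = mean below limit and not every replicate reaching it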
Target sequence (P55789 whole entry, looked up): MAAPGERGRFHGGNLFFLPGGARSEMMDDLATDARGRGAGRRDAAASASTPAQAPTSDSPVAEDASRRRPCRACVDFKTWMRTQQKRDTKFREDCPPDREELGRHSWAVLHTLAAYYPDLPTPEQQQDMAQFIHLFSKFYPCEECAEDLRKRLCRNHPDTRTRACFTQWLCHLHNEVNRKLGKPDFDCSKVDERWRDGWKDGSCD
ZTA counter: counter-screen for EBNA-1 inhibitors: inhibitors of Epstein-Barr virus ZTA. ZTA-DNA binding, fluorescence polarization. inhibition, % at 11 µM. 0.15% of 320,000 active. AID 2234; in the data active = inhibition above about 33%
Target sequence (P03206 whole entry, looked up): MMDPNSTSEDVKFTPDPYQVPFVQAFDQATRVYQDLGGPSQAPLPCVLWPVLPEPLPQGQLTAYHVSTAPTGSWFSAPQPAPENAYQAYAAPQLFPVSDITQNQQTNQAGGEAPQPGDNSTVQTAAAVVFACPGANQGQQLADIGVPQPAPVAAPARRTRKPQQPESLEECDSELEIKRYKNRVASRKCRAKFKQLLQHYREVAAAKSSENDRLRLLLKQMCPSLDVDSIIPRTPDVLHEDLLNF
HCV core dimer: blocks dimerization of HCV core protein; TR-FRET GST/Flag-core106 dimerization, 1536-well; inhibition, % at 5 µM; 0.33% of 300,000 active; AID 1899;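 active = inhibition above the mean of all tested compounds plus 3 SD, set per screening campaign, cut at about 45% in these data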
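Assay system – GST-tagged and Flag-tagged HCV core protein residues 1-106 · Quantity – core106 proteins, GST 13.5 nM and Flag 17 nM · Benchmarks – unlabelled core106 and no-GST-core106 wells · Read-out basis – percent inhibition of core106 dimerization signal · Detection – time-resolved FRET, ex 340 nm, em 617 and 671 nm · Schedule – 4 h at 22.5 °C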
Large screens that a line does not name were inactive. Shown are actives, neighbours in structure and some others; about 5.2% of the full set was active somewhere.

Cc1cc2c(C)nc(N/N=C/c3ccc([N+](=O)[O-])cc3)nc2o1	M18AAP inhibitor 30
CCOC(=O)N1CCN(C(=O)CCCCCn2c(=S)[nH]c3ccsc3c2=O)CC1	ALR inh 93
CC(Oc1ccc(C#N)cc1)C(=O)NC1CCCC1 (stereo not given)	none (no result: HCV NS3 hel inh, EBNA-1 inh, M18AAP inhibitor, ALR inh, HCV core dimer)
O=C(CN1CCN(c2ccccc2O)CC1)Nc1cccnc1Cl	ALR inh 99
Fc1ccccc1Nc1n[nH]c(=S)s1	ALR inh 99
O=C(NNS(=O)(=O)c1ccccc1)c1ccc([N+](=O)[O-])cc1	M18AAP inhibitor 28.8
CCOc1ccc(C2Nc3ccccc3NC3=C2C(=O)CC(C)(C)C3)cc1OC (stereo not given)	ALR inh 98
Cc1ccc([N+](=O)[O-])cc1N=Nc1c(-c2ccc([N+](=O)[O-])cc2)[nH]n(C(N)=S)c1=O	none (no result: EBNA-1 inh, ALR inh, ZTA counter, HCV core dimer)
O=c1[nH]n2c(=O)c3c([nH]c2c1N=Nc1cccc(Cl)c1)CCC3	none
COc1ccc(N2CCN(C(=O)CCC(=O)N3CC(C)Oc4ccccc43)CC2)cc1 (stereo not given)	ALR inh 78
COc1ccc(C(=O)/C=C/Nc2ccc(S(=O)(=O)Nc3onc(C)c3C)cc2)cc1	ALR inh 97
Cc1occc1C(=O)Nc1c(F)c(F)c(F)c(F)c1F	ALR inh 97.5
COc1ccc(N(CC(=O)NCc2ccc3c(c2)OCO3)C(=O)c2csnn2)cc1	none
OC(CN(c1ccccc1)c1ccccc1)Cn1cnc2ccccc21 (stereo not given)	ALR inh 98.7
CC1(C)Cc2c(sc(NC(=S)NC(=O)c3ccccc3)c2C(=O)O)CO1	ALR inh 98.6
O=C(C[C@H]1C/C=C\CC[C@@H](Cc2ccc(F)cc2)C(=O)OC[C@H]2CCCN2C1=O)NCCO	none (no result: HCV NS3 hel inh, EBNA-1 inh, M18AAP inhibitor, ZTA counter, HCV core dimer)
O=C(NC1CCCCC1)C1CCC(=O)N(Cc2cccc(C(F)(F)F)c2)C1 (stereo not given)	none
Cc1ccccc1C(=O)Nc1cc(C(F)(F)F)ccc1-n1cncn1	none (no result: HCV NS3 hel inh, EBNA-1 inh, M18AAP inhibitor, HCV core dimer)
O=C(c1ccc(OCCN2CCCCC2)cc1)c1c(-c2ccc(O)cc2)sc2cc(O)ccc12	ALR inh 91 (no result: HCV NS3 hel inh, M18AAP inhibitor)
Cc1ccc(-c2nc(CS(=O)CC(=O)NCc3ccccc3)c(C)o2)cc1 (stereo not given)	ALR inh 98.1
Cc1cccc(Oc2ccc3c(c2)cc(C(=O)O)n3C)c1	ALR inh 98.0
O=C1CN(S(=O)(=O)c2cc(C(F)(F)F)ccc2Cl)CCN1	none (no result: HCV NS3 hel inh, EBNA-1 inh, M18AAP inhibitor, ALR inh, HCV core dimer)
Cc1ccc(NC(=O)C(=O)NCCc2c[nH]c3ccccc23)cc1C	none
Cc1onc(-c2ccccc2)c1-c1n[nH]c(=S)n1-c1ccc(C(=O)O)cc1	ALR inh 89
Cc1ccc(S(=O)(=O)N2CCN=C2SCc2cccnc2)cc1	ALR inh 98
Cc1ccc(C(=O)NCC(=O)OC(C)C(=O)Nc2ccc(N(C)C)cc2)cc1C (stereo not given)	ALR inh 99
O=C1c2ccccc2C(Nc2ccc3c(c2)OCO3)N1Cc1ccc2c(c1)OCO2 (stereo not given)	HCV core dimer 50
CCN1CCN(C(=O)CS(=O)Cc2nc(-c3ccc(OC)cc3)oc2C)CC1 (stereo not given)	ALR inh 99.0
CC(C)C(=O)NNC(=O)c1csc(CS(=O)(=O)c2ccc(Cl)cc2)n1	none
COC(=O)/C=c1/s/c(=C(\C#N)C(=O)NCc2ccco2)n(-c2ccccc2)c1=O	none
Cc1ccc(S(=O)(=O)NNC(=O)c2cccs2)c(C)c1	none
CSc1ccccc1C(=O)OCC(=O)Nc1cccnc1Cl	none (no result: HCV NS3 hel inh, EBNA-1 inh, M18AAP inhibitor, ZTA counter, HCV core dimer)
O=C(NNS(=O)(=O)c1ccc([N+](=O)[O-])cc1)c1ccncc1	none (no result: ALR inh)
CC1(C)CC(=O)C2=C(C1)Nc1ccccc1NC2c1ccccn1 (stereo not given)	ALR inh 83
Cc1ccc(C(=O)c2cc3c(cc2N)OCCO3)cc1	none (no result: ALR inh)
O=C(CN1CCN(c2ncccn2)CC1)N1CCCc2c1c(=O)oc1ccc(O)cc21	none
COc1ccccc1N1CCN(C(=O)CN(CCc2ccccc2)S(C)(=O)=O)CC1	none
Cc1ccccc1Nc1c(-c2cccnc2)nc2ccc(Br)cn12	none
COCCn1c(=S)[nH]c2cc(C(=O)NCC3CCCO3)ccc2c1=O (stereo not given)	ALR inh 98
CC(=O)Nc1ccc(C=NNc2ccc([N+](=O)[O-])cc2S(=O)(=O)Nc2ccccc2C(=O)O)cc1	none (no result: HCV NS3 hel inh, EBNA-1 inh, M18AAP inhibitor, ZTA counter, HCV core dimer)
COc1ccc(-c2oc3ccc(-c4cc(OC)c(OC)c(OC)c4)cc3c2-c2ccc(OC)nc2)cc1	none
Cc1ccc(S(=O)(=O)N(C)C)cc1NC(=O)COC(=O)CCC(=O)c1cccs1	none (no result: ALR inh)
CCOc1ccc(C(=S)N2CCCC2)cc1	none
COc1ccc([N+](=O)[O-])cc1NC1CCCCC1	ALR inh 99
Cc1ccc(NN2C(=O)C=C(c3ccc(Cl)cc3)C2=O)cc1	none
COc1ccc(/C=c2\s/c(=C(/C#N)C(=O)NCc3ccco3)n(-c3ccccc3)c2=O)cc1	HCV core dimer 58
O=C(COc1cccc2ccccc12)NNC(=O)Nc1ccccc1	none
CCOC(=O)c1ccc2ncc(C(=O)OCC)c(Nc3ccc(N4CCOCC4)cc3)c2c1	none
O=C(COc1coc(CN2CCN(c3ccccc3)CC2)cc1=O)NCC1CCCO1 (stereo not given)	ALR inh 93 (no result: HCV NS3 hel inh, M18AAP inhibitor)
COc1cc(C[C@@H](C)[C@@H](C)Cc2ccc(O)c(OC)c2)ccc1O	none (no result: HCV NS3 hel inh, EBNA-1 inh, M18AAP inhibitor, ZTA counter, HCV core dimer)
COc1cc(/C=C2\SC(=S)N(NS(=O)(=O)c3ccccc3)C2=O)ccc1O	none (no result: ALR inh)
Oc1ccc(C23CCCC2C2(CCCC2)c2ccc(O)cc2O3)c(O)c1 (stereo not given)	ALR inh 89.9 (no result: HCV NS3 hel inh, EBNA-1 inh, M18AAP inhibitor, HCV core dimer)
COc1ccc(N2CCN(C(=O)CN(CCc3ccccc3)S(C)(=O)=O)CC2)cc1	ALR inh 88
Cc1onc(-c2ccccc2Cl)c1C(=O)NCc1ccco1	HCV core dimer 57
CCOc1ccc(CN(C)C(=O)CCN2C(=O)c3ccccc3C2=O)cc1OC	none
Cc1ccc(C)n1-c1ccc(N2CCOCC2)cc1	none
O=C(CSc1nnc(-c2ccccc2)c2ccccc12)NCCN1C(=O)CSC1=O	none (no result: HCV NS3 hel inh, EBNA-1 inh, M18AAP inhibitor, ALR inh, HCV core dimer)
CC(=O)Nc1cccc(-c2csc(N)n2)c1	ALR inh 98
O=C(NCc1cccnc1)C(=O)NCC(c1ccco1)N1CCN(c2ccc(F)cc2)CC1 (stereo not given)	ALR inh 86
Cc1ccc(C)c(N2CCN(C(=O)c3ccc4nsnc4c3)CC2)c1	none
O=S(=O)(Nc1ccccc1O)c1ccc(Cl)nc1	ALR inh 99
O=S(=O)(Nc1nccs1)c1ccc(NCc2cc(Br)cc(Br)c2O)cc1	none
